From ChEMBL document CHEMBL1128250, “Structure-activity studies of 2,3,4,4a,5,9b-hexahydroindeno[1,2-c]pyridines as antispermatogenic agents for male contraception” (1995)

system: Mus musculus; test: Tested for its effect on testes weight 3 days after single oral dose (90 mg/kg); assay type: functional, Testis
Outline: (§1)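 CD-1 outbred Swiss albino male mice, 5 per dose, single gavage on day 0 at 10 mL/kg. Vehicle was 0.15 M acetate buffer pH 5, ethanol/Tween-20/water (3:7:90), or 1% Tween-20 in water. CO2 euthanasia 72 h later. Testes weighed and histologically scored (spermatogenic index 0–6). Values are % reduction versus the assay's vehicle control. Positive control was 30 mg/kg of the parent compound. Significance by Dunnett's one-tailed t-test, p < 0.05.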

In order of rising Reduction:
1. CCN1CCC(C(O)(c2ccc(C)cc2)c2ccc(C)cc2)CC1.Cl  -21%
2. CCN1CC[C@@H]2[C@@H](c3ccc(C)cc3)c3cc(C)ccc3[C@H]2C1.Cl  -18%
3. CCN1CC[C@H]2[C@H](c3cccc(C)c3)c3cc(C)ccc3[C@H]2C1.Cl  -11%
4. CCN1CCC(C(O)c2ccc(C)cc2)C(c2ccc(C)cc2)C1.Cl (stereo in doubt; 16a)  -9%
5. CCN1CC[C@H]2[C@H](c3ccccc3)c3cc(C)ccc3[C@H]2C1.Cl  -8%
6. CCN1CC[C@H]2[C@H](c3ccc(C(=O)O)cc3)c3cc(C)ccc3[C@H]2C1.Cl (stereo in doubt; (l)-10k)  -7%
7. Cc1ccc([C@@H]2c3cc(C)ccc3[C@H]3CNCC[C@@H]23)cc1.Cl  -3%
8. CCN1CC[C@H]2[C@H](c3ccccc3)c3ccccc3[C@H]2C1.Cl  -2%
9. CCN1CC[C@H]2[C@H](c3ccc(O)cc3)c3cc(C)ccc3[C@H]2C1.Cl  -1%
10. CCN1CCC(C(O)c2ccc(C)cc2)C(c2ccc(C)cc2)C1.Cl (stereo in doubt; 16b)  0%
11. CCCN1CC[C@H]2[C@H](c3ccc(C)cc3)c3cc(C)ccc3[C@H]2C1.Cl  11%
12. CCN1CC[C@H]2[C@H](c3ccc(C#N)cc3)c3cc(C)ccc3[C@H]2C1.Cl  13%

system: Mus musculus; test: Tested for its effect on testes weight 3 days after single oral dose (3 mg/kg); assay type: functional, Testis
Outline: (§2)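 Male CD-1 (ICR) mice, 7 weeks old on arrival, 5 per dose, single gavage of 10 mL/kg on day 0. Vehicle was 0.15 M acetate buffer pH 5, ethanol/Tween-20/water 3:7:90, or 1% Tween-20. Mice were killed with CO2 at 72 h and testes weighed and scored for spermatogenic index (0–6 scale). Results are % reduction versus the vehicle control. Dunnett's one-tailed t-test.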

Compound `CCN1CCC(C(c2ccc(C)cc2)c2cccc(C)c2)CC1.Cl` (centres undefined) has a Reduction of 2%.

system: Mus musculus; test: Tested for its effect on spermatogenic index 3 days after single oral dose (90 mg/kg) in mice; assay type: functional; outline: as §1

Work on `CCN1CC[C@H]2[C@@H](c3ccc(C)cc3)c3cc(C)ccc3[C@H]2C1.Cl` yielded a Reduction of -9%.

system: Mus musculus; test: Tested for its effect on spermatogenic index 3 days after single oral dose (30 mg/kg); assay type: functional; outline: as §1

Work on `CCN1CCC(C(c2ccc(C)cc2)c2cccc(C)c2)CC1.Cl` (centres undefined) yielded a Reduction of -5%.

system: Mus musculus; test: Tested for its effect on spermatogenic index 3 days after single oral dose (90 mg/kg); assay type: functional; outline: as §1

`CCN1CC[C@H]2[C@H](c3ccc(C(=O)O)cc3)c3cc(C)ccc3[C@H]2C1.Cl` (stereo in doubt; (l)-10k) was tested, and the Reduction was 0%.

system: Mus musculus; test: Tested for its effect on spermatogenic index 3 days after single oral dose (3 mg/kg),; assay type: functional; outline: as §2

`CCN1CCC(C(c2ccc(C)cc2)c2cccc(C)c2)CC1.Cl` (centres undefined) showed a Reduction of 2%.

system: Mus musculus; test: Tested for its effect on testes weight 3 days after single oral dose (30 mg/kg); assay type: functional, Testis; outline: as §1

In the case of `CCN1CCC(C(c2ccc(C)cc2)c2cccc(C)c2)CC1.Cl` (centres undefined), the Reduction is reported as 9%.

system: Mus musculus; test: Tested for its effect on mouse testes weight 3 days after single oral dose (90 mg/kg); assay type: functional, Testis; outline: as §1

With `CCN1CC[C@H]2[C@@H](c3ccc(C)cc3)c3cc(C)ccc3[C@H]2C1.Cl` the Reduction was 2%.

system: Mus musculus; test: Tested for its effect on spermatogenic index 3 days after single oral dose (90 mg/kg),; assay type: functional; outline: as §1

In order of rising Reduction:
1. CCN1CC[C@H]2[C@H](c3ccccc3)c3cc(C)ccc3[C@H]2C1.Cl  -9%
2. CCN1CC[C@H]2[C@H](c3cccc(C)c3)c3cc(C)ccc3[C@H]2C1.Cl  -9%
3. CCN1CC[C@H]2[C@H](c3ccc(O)cc3)c3cc(C)ccc3[C@H]2C1.Cl  -5%
4. Cc1ccc([C@@H]2c3cc(C)ccc3[C@H]3CNCC[C@@H]23)cc1.Cl  -5%
5. CCN1CC[C@H]2[C@H](c3ccc(C#N)cc3)c3cc(C)ccc3[C@H]2C1.Cl  -4%
6. CCN1CCC(C(O)(c2ccc(C)cc2)c2ccc(C)cc2)CC1.Cl  0%
7. CCCN1CC[C@H]2[C@H](c3ccc(C)cc3)c3cc(C)ccc3[C@H]2C1.Cl  0%
8. CCN1CC[C@@H]2[C@@H](c3ccc(C)cc3)c3cc(C)ccc3[C@H]2C1.Cl  0%
9. CCN1CCC(C(O)c2ccc(C)cc2)C(c2ccc(C)cc2)C1.Cl (stereo in doubt; 16b)  0%
10. CCN1CC[C@H]2[C@H](c3ccccc3)c3ccccc3[C@H]2C1.Cl  2%
